As a reminder, the EC50 is the concentration needed to bring the measured effect to its halfway point. A higher EC50 goes with a need for much substance. The Ki is a dissociation constant, usually derived from enzyme kinetics or from competition with a known ligand. Higher therefore signals weaker binding. The IC50 is the midpoint of a concentration-inhibition curve. A low value points to greater potency in that assay.

The record followed here is ChEMBL document CHEMBL1132711 (J Med Chem, 1999).

In assay [1] the target is T1, Progesterone receptor (Homo sapiens, UniProt P06401).
T1 sequence (P06401 whole entry): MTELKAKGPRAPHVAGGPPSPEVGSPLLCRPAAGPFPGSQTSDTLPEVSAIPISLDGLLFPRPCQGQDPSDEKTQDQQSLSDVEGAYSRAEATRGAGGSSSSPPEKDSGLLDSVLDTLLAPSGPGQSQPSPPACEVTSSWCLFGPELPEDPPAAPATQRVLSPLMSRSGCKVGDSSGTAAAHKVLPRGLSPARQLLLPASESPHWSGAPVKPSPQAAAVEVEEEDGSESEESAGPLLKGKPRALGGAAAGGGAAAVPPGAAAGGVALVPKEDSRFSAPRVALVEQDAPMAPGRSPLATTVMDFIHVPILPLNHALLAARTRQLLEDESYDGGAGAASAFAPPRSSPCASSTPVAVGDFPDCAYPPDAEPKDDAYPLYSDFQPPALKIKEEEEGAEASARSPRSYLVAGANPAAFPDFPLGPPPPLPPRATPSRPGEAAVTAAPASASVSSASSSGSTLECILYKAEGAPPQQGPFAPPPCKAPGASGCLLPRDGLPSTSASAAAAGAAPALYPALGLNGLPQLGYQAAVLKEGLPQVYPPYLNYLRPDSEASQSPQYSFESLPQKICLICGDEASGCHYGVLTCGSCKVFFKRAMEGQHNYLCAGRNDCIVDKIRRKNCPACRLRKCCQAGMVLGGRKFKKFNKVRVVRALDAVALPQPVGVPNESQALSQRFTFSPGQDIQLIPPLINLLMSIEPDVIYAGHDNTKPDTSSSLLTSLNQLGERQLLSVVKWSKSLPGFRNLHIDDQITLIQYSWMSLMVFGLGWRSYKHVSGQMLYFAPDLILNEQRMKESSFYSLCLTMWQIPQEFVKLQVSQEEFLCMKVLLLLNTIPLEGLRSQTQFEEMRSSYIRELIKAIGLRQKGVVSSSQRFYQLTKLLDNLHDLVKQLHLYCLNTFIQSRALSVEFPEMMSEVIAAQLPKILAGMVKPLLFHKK
The assay is described as follows: Agonistic effect on transcriptional activity in T47D cells expressing human Progesterone receptor. It counts as functional, cell-based. In outline: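 T47D human breast cancer cells, which express high levels of hPR, incubated with test compound. Readout is absorbance from induced alkaline phosphatase expression. […] Values are the mean of at least three separate experiments in triplicate; values without SEM are from a single experiment.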

The target in assay [2] is T2, Progesterone receptor (Homo sapiens) (UniProt P06401).
T2 sequence (whole entry): T1 sequence (P06401 whole entry)
The assay is described as follows: Agonistic activity by cotransfection assay against human Progesterone receptor in T47D cells. Type of assay: functional, cell-based. The procedure, abridged: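 T47D human breast cancer cells (high endogenous hPR) incubated with test compound in 96-well format; alkaline phosphatase expression measured by absorbance. […] EC50 from full dose–response curves; mean of at least three separate experiments in triplicate, or single experiment where no error given.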

Assay [3] addresses T1, Progesterone receptor. The assay can be described thus: (§1) Compound was tested for agonistic activity by cotransfection assay against human Progesterone receptor in CV-1 cells. Type of assay: functional, cell-based.
Assay [4] concerns the target T2, Progesterone receptor (Homo sapiens). The assay is described as §1. Type of assay: functional, cell-based.
For assay [5] the target is unchanged. The assay can be described thus: (§2) Antagonistic activity by cotransfection assay against human Progesterone receptor in CV-1 cells. Type of assay: functional, cell-based.
Assay [6] addresses T1, Progesterone receptor. The assay is described as follows: Compound was evaluated for its binding affinity against baculovirus expressed Progesterone receptor.
Assay [7] concerns the target T1, Progesterone receptor. Described as §2. It counts as functional, cell-based.

On to `CC1=CC(C)(C)Nc2ccc3c(c21)C(c1ccc(Cl)cc1)Oc1ccccc1-3` (configuration not stated), for which the EC50 on Progesterone receptor [1] turned out to be 32 nM. For the same compound, in assay [2], the Efficacy amounted to 48%.
Consider `C[C@@H]1CC(C)(C)Nc2ccc3c(c21)[C@H](c1ccc(Cl)cc1)Oc1ccccc1-3`, for which it took 48 nM to reach a half-maximal effect at Progesterone receptor [3] (EC50). Further, the Efficacy is 58% in assay [4] and 56% in assay [5]. Further, on Progesterone receptor [6], the Ki was 91 nM. Further, the IC50 against Progesterone receptor [7] turned out to be 3100 nM.
